Screening data (PubChem BioAssay)
Hits are enriched below; roughly 2.1% of the tested compounds scored in any of these assays.
DENV2 CPE – protects cells from dengue virus 2 cytopathic effect; DENV2-infected cells, cytopathic effect rescue, plate reader; CPE inhibition, % at 9.99 µM; 1.7% of 350,000 active; in the data active means CPE inhibition above about 20%, passing the limit was not always enough; inconclusive means no clear call, values can overlap the other calls; tested in BHK-21 cells
Xi reactivation – activators of X-chromosome reactivation in mouse fibroblasts; AID 743238; activation, % at 7.58 µM; XiGFP mouse fibroblasts, % GFP-positive cells imaging, 3 d; cells co-treated with 5-aza-dC sensitizer; scaled so ellipticine positive control = 100%; 0.055% of 360,000 active;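 active means mean normalized replicate activation at least 10% and every replicate at or above 10%; inconclusive means only one of the two criteria met; inactive means mean below 10% and not all replicates reach 10%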
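System: SV40-immortalized XiGFP fibroblast cells, line 68-5-11 / Incubation: 3-day compound exposure, then 15 min fixation at room temperature / Compound: single concentration per compound, delivered by pin transfer / Buffer or medium: DMEM plus 5-aza-dC sensitizer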
Cneo AK release – causes C. neoformans cell lysis | adenylate kinase release luminescence, 4 h; normalised: neutral wells 0, clomiphene wells 100 | lysis activity, % at 15 µM | 0.2% of 360,000 active;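 active means mean lysis activity across replicates of at least 80%, whatever share of replicates individually reach that level; inactive means mean lysis activity below 80%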
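Test system: log-phase Cryptococcus neoformans yeast cells. Input: 5 × 10^6 yeast cells/mL. Medium: fresh YPD growth medium. Doses: single dose. Incubation: static 4 h at 37 °C with compound, 1 h detection. Measured by: luminescent adenylate kinase detection reagent. Read-out: signal increase indicating cell lysis. Benchmarks: Clomiphene.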
Statin myotox sup – suppressors of simvastatin-induced myotoxicity in C2C12 myotubes | ATP luminescence, 48 h; scaled: DMSO 0, geranylgeraniol control 100 | rescue of ATP level, % at 7.49 µM | 0.78% of 330,000 active;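 active means mean ATP rescue above about 67%, or every replicate alone reaching that limit, limit read from the data, passing the limit was not always enough; inconclusive means no clear call, values can overlap the other calls; inactive means mean under the limit and some replicate under it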;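 further: myotubes were challenged with 10 µM simvastatin during compound exposure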
Hits are given with their value; - = inactive; ? = inconclusive; . = no result shown; ! = a repeat was not active.

SMILES	DENV2 CPE	Xi reactivation	Cneo AK release	Statin myotox sup
CN(C)C(=O)c1cccc(-c2ccc3c(c2)[C@H]2[C@H](CCN2C(=O)c2cccnc2)[C@@H](CO)N3)c1	31	-	-	-
CCN(CC)S(=O)(=O)c1cccc(C(=O)N[C@H](C(=O)NC2=NCCS2)C(C)C)c1	-	-	.	.
CN1CCN(C(=S)Nc2ccc(Cl)c(Cl)c2)CC1	78	-	-	.
CC(=O)N1[C@@H]2Cn3c(ccc(-c4ccc(F)cc4)c3=O)[C@H]1[C@@H](C(=O)N(C)C)[C@@H]2CO	27.2	-	-	-
CCOc1ccc(-c2nc3n(c(=O)c2C#N)CCCS3)cc1	.	.	-	103
Cc1cc2ccccn2c1C(=O)c1ccc(F)cc1	-	-	-	-
O=C(C1CCC1)N1CC2(C1)[C@H](c1ccccc1)[C@@H](CO)N2CC1CCCC1	-	-	.	.
Cc1ccc(S(=O)(=O)N(C)C[C@@H]2Oc3c(NC(=O)c4cnccn4)cccc3C(=O)N([C@H](C)CO)C[C@@H]2C)cc1	-	-	-	-
Cc1nnc(Sc2nc3c(c(=O)n(C)c(=O)n3C)n2Cc2ccccc2Cl)s1	.	.	-	118.0
CS(=O)(=O)N(Cc1ccc(C(=O)NN=C2CCCCCC2)cc1)c1ccccc1	110	-	-	-
Cc1c(C(C)C)c(=O)n(-c2ccc(S(=O)(=O)NC(C)C)cc2)n1C	-	-	-	-
CN(C)C(=O)c1cccc(-c2ccc([C@@H]3[C@@H](CO)N(C(=O)C4CCC4)[C@H]3C#N)cc2)c1	-	-	-	-
C[C@@H]1CN([C@H](C)CO)C(=O)c2cc(NC(=O)Nc3cccc4ccccc34)ccc2O[C@@H](C)CCCCO[C@H]1CN(C)Cc1ccc(Cl)c(Cl)c1	-	-	.	.
C[C@@H]1CCCCO[C@@H](CN(C)S(=O)(=O)c2cccs2)[C@H](C)CN([C@H](C)CO)C(=O)c2cc(NC(=O)Nc3ccccc3)ccc2O1	60	-	-	.
COCC(=O)Nc1ccc2c(c1)[C@@H]1C[C@H](CC(=O)N(C)C)O[C@@H](CO)[C@@H]1O2	30	-	-	-
COc1ccc(-c2cc(N)n(S(=O)(=O)c3ccc(C)cc3)n2)c(OC)c1	22	-	-	-
CNC(=O)C[C@@H]1CC[C@H]2[C@H](COc3ccc(NC(=O)c4ccccc4Cl)cc3C(=O)N2C)O1	-	-	-	-
C[C@@H]1CN([C@@H](C)CO)S(=O)(=O)c2ccc(C3=CCCC3)cc2O[C@@H]1CN(C)Cc1cccnc1	-	-	-	-
Cc1ccc(Cn2c([N+](=O)[O-])cnc2C)cc1	.	-	-	.
Cc1ccc(NC(=S)NCC23C=CC(O2)C2C(=O)N(c4ccc(C)cc4)C(=O)C23)cc1 (stereo not given)	49	-	-	.
N#C[C@H]1[C@@H](c2ccccc2C2=CCCC2)[C@@H](CO)N1C(=O)c1cccc(F)c1	70.8	-	.	.
O=C(NC1CCCCC1)C1CCN(C(=O)NCc2ccccc2)CC1	.	.	-	103
CCCC#Cc1ccc2c(c1)O[C@@H](CN(C)C)[C@@H](C)CN([C@@H](C)CO)S2(=O)=O	-	-	101	-
C[C@@H]1CN([C@H](C)CO)C(=O)c2cc(-c3ccccc3F)cnc2O[C@H]1CN(C)Cc1ccc(F)cc1	28.9	-	-	-
C[C@H]1CN([C@@H](C)CO)C(=O)c2cc(-c3ccncc3)cnc2O[C@@H]1CN(C)Cc1cccnc1	-	-	-	-
SMILES	DENV2 CPE	Xi reactivation	Cneo AK release	Statin myotox sup
CCN1C/C(=C\c2cccc([N+](=O)[O-])c2)C(=O)/C(=C/c2cccc([N+](=O)[O-])c2)C1	33.2	-	-	.
C[C@H](CO)N1C[C@H](C)[C@@H](CN(C)CC2CC2)Oc2c(NC(=O)C3CCCCC3)cccc2C1=O	-	-	-	-
C[C@@H]1CN([C@H](C)CO)C(=O)c2cccc(NC(=O)c3ccncc3)c2O[C@@H]1CN(C)C(=O)Nc1ccc(C(F)(F)F)cc1	-	-	-	-
Cc1ccc(S(=O)(=O)N(C)C[C@H]2Oc3ccc(NC(=O)Nc4ccc(C(F)(F)F)cc4)cc3C(=O)N([C@H](C)CO)C[C@@H]2C)cc1	36.8	-	-	-
CC12CCC(=O)N1C(C(=O)Nc1ccc(S(=O)(=O)N3CCCCC3)cc1)CS2 (stereo not given)	32	-	.	-
COc1ccccc1C#Cc1ccc2c(c1)O[C@@H](CN(C)Cc1cncnc1)[C@@H](C)CN([C@@H](C)CO)S2(=O)=O	?	-	-	-
O=C(C[C@H]1CC[C@H](NC(=O)Nc2ccc(C(F)(F)F)cc2)[C@H](CO)O1)NCc1cccc(F)c1	-	-	91.5	-
CCC(=O)N(C)C[C@H]1Oc2cc(Br)ccc2S(=O)(=O)N([C@@H](C)CO)C[C@H]1C	-	-	-	-
O=C(c1cccnc1)N1CCCCN2[C@H](CO)[C@@H](c3ccc(C#Cc4ccccn4)cc3)[C@H]2C1	20.3	-	-	-
CNc1nc(N)c([N+](=O)[O-])c(NCc2ccccc2)n1	76	-	-	.
OCC1OCOC2C(CO)OCOC12 (stereo not given)	122.8	.	-	-
NC(c1csc(Nc2ccc(C(=O)NCCO)cc2)n1)C1CCCCC1 (stereo not given)	22	-	-	-
CCCCNC(=O)C1C(c2ccccc2)=Nc2ccccc2N1C(=O)c1ccc(C(F)(F)F)cc1 (stereo not given)	-	-	.	.
Cc1ccc(S(=O)(=O)N(C)C[C@@H]2Oc3c(NS(=O)(=O)c4ccc(F)cc4)cccc3C(=O)N([C@@H](C)CO)C[C@@H]2C)cc1	-	-	-	-
C[C@H](CO)N1C[C@H](C)[C@H](CN(C)Cc2ccc(C(F)(F)F)cc2)Oc2ccc(NC(=O)Nc3ccccc3)cc2CC1=O	25	-	-	-
O=C(C[C@H]1CC[C@H]2[C@@H](COC[C@@H](O)CN2S(=O)(=O)c2ccccc2Cl)O1)N1CCC(Cc2ccccc2)CC1	-	-	-	-
COCC(=O)N1CCC2(CC1)CN(Cc1ccccn1)[C@H](CO)c1[nH]c3cc(OC)ccc3c12	-	-	.	.
CNC[C@H]1OCCCC[C@@H](C)Oc2ccc(NC(=O)NC3CCCCC3)cc2C(=O)N([C@H](C)CO)C[C@H]1C	?	-	-	-
CC(C)CC#Cc1ccc2c(c1)O[C@H](CN(C)C(=O)Nc1ccccc1F)[C@@H](C)CN([C@H](C)CO)S2(=O)=O	-	-	-	-
COc1ccccc1-c1ccc([C@H]2[C@@H](CO)N[C@@H]2CNC(=O)C2CCCC2)cc1	24.9	-	.	.
CC(=O)NCc1ccc(C(=O)COC(=O)COc2ccc(Cl)c(C)c2)s1	65	-	-	-
O=C([C@@H]1[C@@H](CO)[C@@H]2Cn3c(cccc3=O)[C@@H]2N1CCC(F)(F)F)N1CCCCC1	-	-	102	-
O=C(Nc1ccccc1)N1CCCCN2[C@H](CO)[C@H](c3ccc(Br)cc3)[C@H]2C1	32	-	-	-
CCN(CC(=O)Nc1cc(Cl)ccc1C)C(=O)c1ccc2c(c1)NC(=O)C(C)S2 (stereo not given)	50.2	-	-	-
COCC(=O)Nc1ccc2c(c1)[C@H]1C[C@@H](CC(=O)NCc3cc(F)ccc3F)O[C@@H](CO)[C@H]1O2	38	-	-	-
COc1ccccc1CN(C)C(=O)c1cccc(S(=O)(=O)N2CCCc3ccccc32)c1	80.7	-	-	-
Cc1cc(Cl)c(OCCCNC2CCCC2)c(Br)c1	27.2	-	-	-
Nc1nc(C2CCOCC2)cs1	-	?	-	.
